Here are results for four molecules from ChEMBL document CHEMBL5523707, “Novel Inhibitory Site Revealed by XAP044 Mode of Action on the Metabotropic Glutamate 7 Receptor Venus Flytrap Domain” (J Med Chem, 2024).

As usually defined, the Emax is the maximal effect, on the per cent scale that the assay sets. The EC50 is the concentration giving half of the maximal effect. For orientation: pEC50 means the EC50 on a negative log10 scale, so that one unit is a factor of ten.

Structures are written as SMILES. Calls of active or inactive are those of the source. No cut-off for these calls is given here.

The species named for test [1] is Rattus norvegicus. The experiment in a line: Ratio of pEC50 for antagonist activity against LSP4-202 induced wild type rat mGlu7 assessed as decrease in LSP4-202 potency by measuring LSP4-202 pEC50 at 30 uM to pEC50 for LSP4-202-induced wild type rat mGlu7.
The target of test [2] is Metabotropic glutamate receptor 7 (Rattus norvegicus) (UniProt P35400). In words: Antagonist activity against LSP4-202-induced rat mGlu7 activation transfected in HEK293 cells co-transfected with chimeric Gqi9 assessed as decrease in LSP4-202 potency by measuring LSP4-202 maximum efficacy at 30 to 100 uM incubated for 24 hrs by IP-one HTRF assay relative to control. It is filed as functional, cell-based. To be noted: filed as antagonist, dose 30-100 µM. An outline of the steps:
(§1)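 IP-One HTRF IP1 read-out in HEK293 transiently expressing rat mGlu7 plus chimeric Gqα9, 24 h after electroporation. LSP4-2022 concentration-response was tested with derivatives at 30 or 100 µM. Gives pEC50, pEC50/pEC50 control ratio, and max as % of LSP4-2022 maximal effect over basal. Triplicates, n independent experiments; paired t-test.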
Background: In TR-FRET formats the signal depends on donor and acceptor labels being close together.

Test [3] shares this target. The experiment in a line: Competitive antagonist activity against rat mGlu7 receptor assessed as decrease in LSP4-202 effect at 0.3 to 30 uM by Schild plot analysis. To be noted: filed as antagonist, dose 0.3-30 µM. An outline of the steps: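 Schild analysis used the shift of LSP4-2022 concentration-response curves in IP-One IP1 assays. Cells were HEK293 co-transfected with rat mGlu7 and Gqα9. Data are means ± sem of 3 to 11 experiments run in triplicates.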

A short description of test [4]: Antagonist activity against LSP4-202-induced rat mGlu7 […] mutant assessed as decrease in LSP4-202 potency by measuring LSP4-202 pEC50 at 10 uM.
The species named for test [5] is Rattus norvegicus. In words: Ratio of pEC50 for antagonist activity against LSP4-202 induced rat mGlu7 S229A mutant assessed as decrease in LSP4-202 potency by measuring LSP4-202 pEC50 at 10 uM to pEC50 for LSP4-202-induced rat mGlu7 S229A mutant.
Test [6] in a line: Antagonist activity against LSP4-202-induced rat mGlu7 […] mutant assessed as decrease in LSP4-202 potency by measuring LSP4-202 pEC50 at 30 uM.
The species named for test [7] is Rattus norvegicus. In words: Ratio of pEC50 for antagonist activity against LSP4-202 induced wild type rat mGlu7 assessed as decrease in LSP4-202 potency by measuring LSP4-202 pEC50 at 10 uM to pEC50 for LSP4-202-induced wild type rat mGlu7.
For test [8], the species on record is Rattus norvegicus. The experiment in a line: Ratio of pEC50 for antagonist activity against LSP4-202-induced rat mGlu7 activation transfected in HEK293 cells co-transfected with chimeric Gqi9 assessed as decrease in LSP4-202 potency to pEC50 for LSP4-202-induced rat mGlu7 activation transfected in HEK293 cells co-transfected with chimeric Gqi9. The class given is cell-based. An outline of the steps:
as §1

In test [9] the target is T1, Metabotropic glutamate receptor 7 (Rattus norvegicus, UniProt P35400). The experiment in a line: Antagonist activity against rat mGlu7 activation transfected in HEK293 cells co-transfected with chimeric Gqi9 incubated for 24 hrs in presence of LSP4-2022 by IP-one HTRF assay. It is filed as functional, cell-based. In a few lines: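 Inhibition curves were run with increasing inhibitor concentrations against IP1 production by 30 µM LSP4-2022. Rat mGlu7 was co-expressed with Gqα9 in HEK293 and assayed 24 h post-transfection with IP-One HTRF. IC50/pIC50 are means ± sem of independent experiments in triplicates. pIC50 compared to reference by unpaired t-test.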

Test [10] is described as follows: Antagonist activity against LSP4-202-induced rat mGlu7 […] mutant assessed as decrease in LSP4-202 potency by measuring LSP4-202 pEC50 at 100 uM.
The species named for test [11] is Rattus norvegicus. The experiment in a line: Ratio of pEC50 for antagonist activity against LSP4-202 induced rat mGlu7 S229A mutant assessed as decrease in LSP4-202 potency by measuring LSP4-202 pEC50 at 100 uM to pEC50 for LSP4-202-induced rat mGlu7 S229A mutant.
The species named for test [12] is Rattus norvegicus. The experiment in a line: Ratio of pEC50 for antagonist activity against LSP4-202 induced rat mGlu7 S229A mutant assessed as decrease in LSP4-202 potency by measuring LSP4-202 pEC50 at 30 uM to pEC50 for LSP4-202-induced rat mGlu7 S229A mutant.
For test [13], the species on record is Rattus norvegicus. The experiment in a line: Ratio of pEC50 for antagonist activity against LSP4-202 induced wild type rat mGlu7 assessed as decrease in LSP4-202 potency by measuring LSP4-202 pEC50 at 3 uM to pEC50 for LSP4-202-induced wild type rat mGlu7.
Test [14] addresses T1, Metabotropic glutamate receptor 7. The experiment in a line: Inhibition of [3H] -LY341495 binding to rat mGlu7 expressed in CHO cell membrane incubated for 30 mins by liquid scintillation analysis.
Test [15] can be described thus: Antagonist activity against LSP4-202-induced rat mGlu7 […] mutant assessed as decrease in LSP4-202 potency by measuring LSP4-202 pEC50 at 3 uM.
Test [16] is filed under the species Rattus norvegicus. The experiment in a line: Ratio of pEC50 for antagonist activity against LSP4-202 induced rat mGlu7 S229A mutant assessed as decrease in LSP4-202 potency by measuring LSP4-202 pEC50 at 3 uM to pEC50 for LSP4-202-induced rat mGlu7 S229A mutant.
Test [17] deals with Metabotropic glutamate receptor 4 (Rattus norvegicus, UniProt P31423, R60A). In words: Agonist activity against rat mGlu4 R60A mutant.
In test [18] the target is Metabotropic glutamate receptor 7 (Rattus norvegicus, UniProt P35400, N74K). The experiment in a line: Agonist activity at rat mGlu7 N74K mutant.
The target in test [19] is Metabotropic glutamate receptor 7 (Rattus norvegicus, UniProt P35400, K60A). The experiment in a line: Agonist activity at rat mGlu7 K60A mutant.
The nature of test [20]: Agonist activity at rat mGlu7 Q258R/D262/R263 mutant.
The nature of test [21]: Agonist activity at rat mGlu4 R258Q/D262/R263 mutant.
Test [22] concerns the target Metabotropic glutamate receptor 4 (Rattus norvegicus, UniProt P31423, S160D). In words: Agonist activity against rat mGlu4 S160D mutant.
For test [23], the target named is Metabotropic glutamate receptor 4 (Rattus norvegicus, UniProt P31423, S160A). The experiment in a line: Agonist activity against rat mGlu4 S160A mutant.
The target in test [24] is T1, Metabotropic glutamate receptor 7. The experiment in a line: Agonist activity at wild type rat mGlu7. It is filed as functional. In a few lines:
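HEK293 cells were transiently transfected by electroporation with rat mGlu7 plasmid plus chimeric Gqα9 to couple to phospholipase C. They were grown in DMEM with 10% FBS on polyornithine-coated wells at 150 000 cells/well.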

For test [25], the target named is Metabotropic glutamate receptor 4 (Rattus norvegicus, UniProt P31423). The experiment in a line: Agonist activity against wild type rat mGlu4. It is filed as functional.
The nature of test [26]: Agonist activity at rat mGlu7 D314A mutant.
Test [27] has as its target Metabotropic glutamate receptor 4 (Rattus norvegicus, UniProt P31423, K74A). The experiment in a line: Agonist activity against rat mGlu4 K74A mutant.
The nature of test [28]: Agonist activity at rat mGlu7 loop beta10-alpha7 region.
A short description of test [29]: Agonist activity at rat mGlu7 S229A mutant.
Test [30] can be described thus: Agonist activity at rat mGlu4 loop beta-10-alpha7 region.
Test [31] concerns the target Metabotropic glutamate receptor 4 (Rattus norvegicus, UniProt P31423, R258A). The experiment in a line: Agonist activity at rat mGlu4 R258A mutant.
Test [32] concerns the target Metabotropic glutamate receptor 7 (Rattus norvegicus, UniProt P35400, N74A). The experiment in a line: Agonist activity at rat mGlu7 N74A mutant.

Chain of Metabotropic glutamate receptor 7 (Rattus norvegicus) (P35400 whole entry): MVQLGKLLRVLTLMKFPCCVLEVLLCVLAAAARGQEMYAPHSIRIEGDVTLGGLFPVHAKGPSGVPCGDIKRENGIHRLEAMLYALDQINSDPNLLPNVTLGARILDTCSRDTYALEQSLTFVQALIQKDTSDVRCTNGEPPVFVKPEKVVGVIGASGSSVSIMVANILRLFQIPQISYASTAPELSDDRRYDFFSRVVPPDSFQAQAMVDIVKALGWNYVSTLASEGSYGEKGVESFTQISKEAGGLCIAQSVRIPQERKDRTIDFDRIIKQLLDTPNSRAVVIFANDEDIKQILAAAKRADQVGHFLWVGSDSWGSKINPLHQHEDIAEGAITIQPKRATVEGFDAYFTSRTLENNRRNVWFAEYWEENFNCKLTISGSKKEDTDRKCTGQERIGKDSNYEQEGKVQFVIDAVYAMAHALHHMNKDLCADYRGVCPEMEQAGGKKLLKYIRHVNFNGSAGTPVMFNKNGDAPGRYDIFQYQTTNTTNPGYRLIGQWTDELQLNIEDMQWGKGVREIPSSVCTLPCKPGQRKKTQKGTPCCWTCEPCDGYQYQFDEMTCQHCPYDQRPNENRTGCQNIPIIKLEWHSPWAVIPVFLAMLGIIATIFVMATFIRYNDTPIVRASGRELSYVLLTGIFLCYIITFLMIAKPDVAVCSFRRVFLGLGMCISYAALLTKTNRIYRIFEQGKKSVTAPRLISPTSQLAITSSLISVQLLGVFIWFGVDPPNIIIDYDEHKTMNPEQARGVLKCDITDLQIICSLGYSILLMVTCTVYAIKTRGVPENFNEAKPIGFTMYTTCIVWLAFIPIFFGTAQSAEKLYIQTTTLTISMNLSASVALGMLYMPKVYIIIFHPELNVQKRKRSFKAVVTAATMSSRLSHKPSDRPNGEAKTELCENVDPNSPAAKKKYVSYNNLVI
T1 sequence (P35400 whole entry): as above
Chain of Metabotropic glutamate receptor 4 (Rattus norvegicus, UniProt P31423, R258A) (P31423 33-912 R258A limits assumed): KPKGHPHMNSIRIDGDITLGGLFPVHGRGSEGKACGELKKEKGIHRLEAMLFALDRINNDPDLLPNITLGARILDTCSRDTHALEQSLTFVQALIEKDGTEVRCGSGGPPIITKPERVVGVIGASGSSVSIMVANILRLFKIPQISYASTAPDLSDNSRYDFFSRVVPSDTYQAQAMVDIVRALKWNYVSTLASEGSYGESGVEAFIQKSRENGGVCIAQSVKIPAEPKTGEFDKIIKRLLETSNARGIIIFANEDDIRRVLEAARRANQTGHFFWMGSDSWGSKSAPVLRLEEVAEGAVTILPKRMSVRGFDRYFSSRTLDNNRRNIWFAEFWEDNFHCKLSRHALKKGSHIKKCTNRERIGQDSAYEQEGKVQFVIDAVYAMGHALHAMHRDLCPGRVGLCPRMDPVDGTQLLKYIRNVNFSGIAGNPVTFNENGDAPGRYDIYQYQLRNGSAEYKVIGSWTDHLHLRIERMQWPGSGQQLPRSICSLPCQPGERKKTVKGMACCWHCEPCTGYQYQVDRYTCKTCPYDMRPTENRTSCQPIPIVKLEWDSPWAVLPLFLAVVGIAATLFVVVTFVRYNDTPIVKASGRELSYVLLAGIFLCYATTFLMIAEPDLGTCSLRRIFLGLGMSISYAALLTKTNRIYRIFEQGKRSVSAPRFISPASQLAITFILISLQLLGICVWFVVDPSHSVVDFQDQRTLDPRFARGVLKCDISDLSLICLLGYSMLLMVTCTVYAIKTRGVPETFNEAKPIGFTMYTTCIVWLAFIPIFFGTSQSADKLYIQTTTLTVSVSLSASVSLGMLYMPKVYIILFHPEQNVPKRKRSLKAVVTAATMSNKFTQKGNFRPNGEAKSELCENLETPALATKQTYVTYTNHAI
Chain of Metabotropic glutamate receptor 7 (Rattus norvegicus, UniProt P35400, N74K) (P35400 35-915 N74K limits assumed): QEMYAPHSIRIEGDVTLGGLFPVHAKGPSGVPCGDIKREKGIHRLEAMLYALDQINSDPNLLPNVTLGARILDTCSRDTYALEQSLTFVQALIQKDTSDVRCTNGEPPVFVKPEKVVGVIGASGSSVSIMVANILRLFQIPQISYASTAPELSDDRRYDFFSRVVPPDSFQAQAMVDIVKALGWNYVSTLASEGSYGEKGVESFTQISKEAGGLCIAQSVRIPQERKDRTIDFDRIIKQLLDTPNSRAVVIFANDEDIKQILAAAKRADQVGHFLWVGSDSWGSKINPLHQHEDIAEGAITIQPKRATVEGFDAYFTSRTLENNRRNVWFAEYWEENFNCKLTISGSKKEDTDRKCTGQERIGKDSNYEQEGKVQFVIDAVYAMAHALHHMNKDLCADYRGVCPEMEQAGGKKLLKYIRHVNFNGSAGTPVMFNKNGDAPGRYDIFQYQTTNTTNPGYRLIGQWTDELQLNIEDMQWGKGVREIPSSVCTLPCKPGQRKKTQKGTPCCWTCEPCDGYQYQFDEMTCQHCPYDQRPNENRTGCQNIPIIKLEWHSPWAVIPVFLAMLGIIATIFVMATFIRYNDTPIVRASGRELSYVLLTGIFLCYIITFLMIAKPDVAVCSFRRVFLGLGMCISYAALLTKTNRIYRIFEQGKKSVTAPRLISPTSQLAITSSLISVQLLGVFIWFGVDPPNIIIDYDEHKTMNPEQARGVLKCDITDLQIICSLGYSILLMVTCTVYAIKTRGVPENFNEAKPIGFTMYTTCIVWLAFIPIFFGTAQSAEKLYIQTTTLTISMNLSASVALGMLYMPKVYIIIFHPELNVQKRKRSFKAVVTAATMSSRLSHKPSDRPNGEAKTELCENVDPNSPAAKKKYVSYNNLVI
Chain of Metabotropic glutamate receptor 4 (Rattus norvegicus, UniProt P31423, S160D) (P31423 33-912 S160D limits assumed): as the sequence (P31423 33-912 R258A limits assumed) above, with S128D, A226R counted along it
Chain of Metabotropic glutamate receptor 4 (Rattus norvegicus, UniProt P31423) (P31423 whole entry): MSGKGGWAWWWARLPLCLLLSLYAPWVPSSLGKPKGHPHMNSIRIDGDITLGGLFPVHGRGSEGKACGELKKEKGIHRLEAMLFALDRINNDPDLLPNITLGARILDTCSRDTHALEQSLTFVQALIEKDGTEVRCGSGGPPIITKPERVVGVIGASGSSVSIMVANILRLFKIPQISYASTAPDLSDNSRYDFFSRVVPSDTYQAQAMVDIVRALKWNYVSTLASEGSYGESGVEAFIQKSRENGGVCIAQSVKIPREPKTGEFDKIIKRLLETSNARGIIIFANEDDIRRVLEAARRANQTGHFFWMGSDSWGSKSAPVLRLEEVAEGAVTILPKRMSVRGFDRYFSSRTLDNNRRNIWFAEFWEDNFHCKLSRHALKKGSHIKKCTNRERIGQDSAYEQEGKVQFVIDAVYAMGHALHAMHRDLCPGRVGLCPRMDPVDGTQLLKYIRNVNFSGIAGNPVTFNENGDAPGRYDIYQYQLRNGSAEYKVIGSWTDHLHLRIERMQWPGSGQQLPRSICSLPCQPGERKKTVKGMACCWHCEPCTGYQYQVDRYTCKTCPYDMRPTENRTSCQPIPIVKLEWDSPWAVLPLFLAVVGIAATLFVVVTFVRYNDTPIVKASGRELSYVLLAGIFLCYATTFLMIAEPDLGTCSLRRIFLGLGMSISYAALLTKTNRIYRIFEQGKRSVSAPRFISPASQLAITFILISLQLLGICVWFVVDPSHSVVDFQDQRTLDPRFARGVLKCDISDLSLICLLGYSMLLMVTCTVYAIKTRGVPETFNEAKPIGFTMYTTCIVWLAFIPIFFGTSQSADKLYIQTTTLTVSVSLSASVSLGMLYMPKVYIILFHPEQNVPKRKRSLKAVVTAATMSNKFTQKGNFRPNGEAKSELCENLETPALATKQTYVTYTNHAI
Chain of Metabotropic glutamate receptor 4 (Rattus norvegicus, UniProt P31423, S160A) (P31423 33-912 S160A limits assumed): as the sequence (P31423 33-912 R258A limits assumed) above, with S128A, A226R counted along it
Chain of Metabotropic glutamate receptor 4 (Rattus norvegicus, UniProt P31423, R60A) (P31423 33-912 R60A limits assumed): as the sequence (P31423 33-912 R258A limits assumed) above, with R28A, A226R counted along it
Chain of Metabotropic glutamate receptor 7 (Rattus norvegicus, UniProt P35400, N74A) (P35400 35-915 N74A limits assumed): as the sequence (P35400 35-915 N74K limits assumed) above, with K40A counted along it
Chain of Metabotropic glutamate receptor 4 (Rattus norvegicus, UniProt P31423, K74A) (P31423 33-912 K74A limits assumed): as the sequence (P31423 33-912 R258A limits assumed) above, with K42A, A226R counted along it
Chain of Metabotropic glutamate receptor 7 (Rattus norvegicus, UniProt P35400, K60A) (P35400 35-915 K60A limits assumed): as the sequence (P35400 35-915 N74K limits assumed) above, with K26A, K40N counted along it

On to `O=C(COc1ccc(Br)cc1F)c1ccc(O)c(O)c1`, for which the Ratio came out at 0.79 in the test filed under Rattus norvegicus [1]; 0.91 in the test listed under Rattus norvegicus [5]; 0.85 in the test filed under Rattus norvegicus [7]; 0.76 in the test filed under Rattus norvegicus [8]; 0.95 in the test filed under Rattus norvegicus [11]; 0.93 in the test listed under Rattus norvegicus [12]. Also, in the test filed under Rattus norvegicus [13], the Ratio was determined as 0.91. In addition, the Emax in test [2] worked out at 90.3%. Further, the outcome in [3] was Active. Besides, the EC50 in test [4] was determined as 38.2 µM; in [6], 35.7 µM; in test [10] it was 27 µM. For the same molecule, the pEC50 in test [4] is reported as 4.42; in test [6], 4.53; in test [10], 4.6. The IC50 is 3.44 µM in test [9] (read-out: IC50) and 3.31 µM in test [9] (read-out: pIC50 (converted)).
`N[C@](CC1c2ccccc2Oc2ccccc21)(C(=O)O)[C@H]1C[C@@H]1C(=O)O` had an IC50 in [14] of 0.19 µM.
Take `O=C(COc1ccc(Br)cc1F)c1ccc(O)c(F)c1`: the Ratio in the test listed under Rattus norvegicus [1] is 0.59; in the test listed under Rattus norvegicus [5] it was 0.97; in the test listed under Rattus norvegicus [7], 0.72; in the test filed under Rattus norvegicus [8], less than 0.6; in the test filed under Rattus norvegicus [16], 1; in the test listed under Rattus norvegicus [11], 0.82. Moreover, the Ratio amounted to 0.91 in the test filed under Rattus norvegicus [12] and 0.82 in the test listed under Rattus norvegicus [13]. In addition, the outcome in [3] was Active. Also, the EC50 in test [4] was determined as 9.91 µM; in test [15] it was 6.88 µM; in test [6] it was 21.7 µM; in test [10] it was 60.7 µM. Moreover, the pEC50 in test [4] is 5; in test [15] it was 5.16; in test [6], 4.68; in [10] it was 4.25. Further, the IC50 in test [9] (read-out: IC50) was 0.95 µM; in [9] (read-out: pIC50 (converted)), 0.851 µM.
For the molecule `N[C@@H](CCP(=O)(O)O)C(=O)O`, the EC50 is 1.16 µM in test [17]; 10.5 µM in test [18]; 1980 µM in test [19]; more than 100 µM in test [20]; 11.1 µM in test [21]; 12.3 µM in test [22]. The EC50 in [23] is 2.66 µM; in test [24], more than 100 µM; in test [25], 0.343 µM; in test [26] it was more than 1000 µM; in test [27] it was 0.23 µM; in test [28], 45 µM. Moreover, the EC50 in [29] was 182 µM; in test [30], 0.505 µM; in [31], 1.87 µM; in test [32] it was more than 100 µM.
